ChEMBL document CHEMBL5104204, “Synthesis and in vitro anticancer evaluation of novel flavonoid-based amide derivatives as regulators of the PI3K/AKT signal pathway for TNBC treatment” (RSC Med Chem, 2022)

Tests used:
Assay type in all cases: functional, cell-based
[1] = test system: MDA-MB-231; assay: Antitumor activity against human MDA-MB-231 cells assessed as inhibit cell proliferation incubated for 72 hrs by CCK-8 assay; details: MDA-MB-231, 72 h
Procedure, shortened: (§1)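 CCK8 viability readout. Culture media: HCC1937, A549, HeLa and GTL-16 in RPMI 1640; MDA-MB-231, MCF-7 and HepG2 in high-glucose DMEM; all with 10% FBS and penicillin/streptomycin, 37 °C, 5% CO2. 4×10^3–6×10^3 cells/well, 24 h, then compounds in serum-free medium, 72 h at 37 °C. 10% CCK8, 2 h, OD 450/630 nm. Five wells per group; IC50 from inhibition rate; three independent experiments, mean ± SD.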

[2] = test system: HCC1937; assay: Antitumor activity against human HCC1937 cells assessed as inhibit cell proliferation incubated for 72 hrs by CCK-8 assay; details: HCC1937, 72 h; procedure, shortened: as §1
[3] = test system: GTL 16 cell line; assay: Antitumor activity against human GTL 16 cell line assessed as inhibit cell proliferation incubated for 72 hrs by CCK-8 assay; details: GTL 16, 72 h; procedure, shortened: as §1
[4] = test system: HepG2; assay: Antitumor activity against human HepG2 cells assessed as inhibit cell proliferation incubated for 72 hrs by CCK-8 assay; details: HepG2, 72 h; procedure, shortened: as §1
[5] = test system: MCF7; assay: Antitumor activity against human MCF7 cells assessed as inhibit cell proliferation incubated for 72 hrs by CCK-8 assay; details: MCF7, 72 h; procedure, shortened: as §1
[6] = test system: HeLa; assay: Antitumor activity against human HeLa cells assessed as inhibit cell proliferation incubated for 72 hrs by CCK-8 assay; procedure, shortened: as §1
[7] = test system: A549; assay: Antitumor activity against human A549 cells assessed as inhibit cell proliferation incubated for 72 hrs by CCK-8 assay; details: A549, 72 h; procedure, shortened: as §1

## O=C(Nc1cccc(-c2oc3cc(-c4ccc(F)cc4)ccc3c(=O)c2O)c1)c1ccccc1F
[1]
  IC50: 7.24 µM
[2]
  IC50: 10.8 µM
[3]
  IC50: 17.4 µM
[4]
  IC50: 10.1 µM
[5]
  IC50: 7.57 µM
[6]
  IC50: 5.63 µM
[7]
  IC50: 4.41 µM

## COc1cccc(C(=O)Nc2cccc(-c3oc4cc(-c5ccc(F)cc5)ccc4c(=O)c3O)c2)c1
[1]
  IC50: 9.16 µM
[2]
  IC50: 18.9 µM
[3]
  IC50: 12.5 µM
[4]
  IC50: 9.95 µM
[5]
  IC50: 15.3 µM
[6]
  IC50: 5.65 µM
[7]
  IC50: 10.8 µM

## O=C(Nc1cccc(-c2oc3cc(-c4ccc(F)cc4)ccc3c(=O)c2O)c1)c1ccc(Br)cc1
[1]
  IC50: 24.9 µM
[2]
  IC50: 8.63 µM
[3]
  IC50: 25.4 µM
[4]
  IC50: 13.9 µM
[5]
  IC50: 24 µM
[6]
  IC50: 9.74 µM
[7]
  IC50: 13.5 µM

## O=c1[nH]cc(F)c(=O)[nH]1 [FLUOROURACIL]
[1]
  IC50: 7.75 µM
[2]
  IC50: 25.9 µM
[3]
  IC50: 0.84 µM
[4]
  IC50: 2.88 µM
[5]
  IC50: 4.42 µM
[6]
  IC50: 1.94 µM
[7]
  IC50: 2.65 µM

## O=C(Nc1cccc(-c2oc3cc(-c4ccc(F)cc4)ccc3c(=O)c2O)c1)c1ccc(-c2ccccc2)cc1
[1]
  IC50: 63.2 µM
[2]
  IC50: 44.1 µM
[4]
  IC50: 88.5 µM
[5]
  IC50: 38.5 µM
[6]
  IC50: > 100 µM
[7]
  IC50: > 100 µM

## N#Cc1ccc(C(=O)Nc2cccc(-c3oc4cc(-c5ccc(F)cc5)ccc4c(=O)c3O)c2)cc1
[1]
  IC50: 11.6 µM
[2]
  IC50: 2.99 µM
[3]
  IC50: 31.8 µM
[4]
  IC50: 7.11 µM
[5]
  IC50: 2.66 µM
[6]
  IC50: 23.3 µM
[7]
  IC50: 2.36 µM

## O=C(Nc1cccc(-c2oc3cc(-c4ccc(F)cc4)ccc3c(=O)c2O)c1)c1cc(F)cc(F)c1
[1]
  IC50: 2.44 µM
[2]
  IC50: 2.07 µM
[3]
  IC50: 7.41 µM
[4]
  IC50: 4.96 µM
[5]
  IC50: 2.49 µM
[6]
  IC50: 3.38 µM
[7]
  IC50: 7.62 µM

## Cc1ccc(C(=O)Nc2cccc(-c3oc4cc(-c5ccc(F)cc5)ccc4c(=O)c3O)c2)cc1
[1]
  IC50: 4.35 µM
[2]
  IC50: 7.11 µM
[3]
  IC50: 12.9 µM
[4]
  IC50: 2.32 µM
[5]
  IC50: 2.4 µM
[6]
  IC50: 6.19 µM
[7]
  IC50: 6.91 µM

## O=C(Nc1cccc(-c2oc3cc(-c4ccc(F)cc4)ccc3c(=O)c2O)c1)c1ccc(C(F)(F)F)cc1
[1]
  IC50: 29.4 µM
[2]
  IC50: 7.35 µM
[3]
  IC50: 33 µM
[4]
  IC50: 42.7 µM
[5]
  IC50: 32.6 µM
[6]
  IC50: 17.4 µM
[7]
  IC50: 19.4 µM

## COc1cc(OC)cc(C(=O)Nc2cccc(-c3oc4cc(-c5ccc(F)cc5)ccc4c(=O)c3O)c2)c1
[1]
  IC50: 4.04 µM
[2]
  IC50: 6.25 µM
[3]
  IC50: 19.6 µM
[4]
  IC50: 23.5 µM
[5]
  IC50: 3.47 µM
[6]
  IC50: 2.7 µM
[7]
  IC50: 2.39 µM

## O=C(Nc1cccc(-c2oc3cc(-c4ccc(F)cc4)ccc3c(=O)c2O)c1)c1cnc(Cl)nc1Cl
[4]
  IC50: > 100 µM
[7]
  IC50: > 100 µM

## Cc1ccccc1C(=O)Nc1cccc(-c2oc3cc(-c4ccc(F)cc4)ccc3c(=O)c2O)c1
[1]
  IC50: 4.91 µM
[2]
  IC50: 9.9 µM
[3]
  IC50: 24.8 µM
[4]
  IC50: 19.4 µM
[5]
  IC50: 2.28 µM
[6]
  IC50: 11.9 µM
[7]
  IC50: 17.6 µM

## O=C(Nc1cccc(-c2oc3cc(-c4ccc(F)cc4)ccc3c(=O)c2O)c1)c1ccc([N+](=O)[O-])cc1
[1]
  IC50: 14.7 µM
[2]
  IC50: 5.64 µM
[3]
  IC50: 18.2 µM
[4]
  IC50: 1.86 µM
[5]
  IC50: 3.97 µM
[6]
  IC50: 12.3 µM
[7]
  IC50: 2.44 µM

## CCc1ccc(C(=O)Nc2cccc(-c3oc4cc(-c5ccc(F)cc5)ccc4c(=O)c3O)c2)cc1
[1]
  IC50: 9.07 µM
[2]
  IC50: 13.2 µM
[3]
  IC50: 24.6 µM
[4]
  IC50: 20.6 µM
[5]
  IC50: 22.8 µM
[6]
  IC50: 21 µM
[7]
  IC50: 18.5 µM

## Cc1cccc(C(=O)Nc2cccc(-c3oc4cc(-c5ccc(F)cc5)ccc4c(=O)c3O)c2)c1
[1]
  IC50: 2.84 µM
[2]
  IC50: 8.03 µM
[3]
  IC50: 10.9 µM
[4]
  IC50: 13.5 µM
[5]
  IC50: 7.85 µM
[6]
  IC50: 6.65 µM
[7]
  IC50: 16.4 µM

## COc1ccc(C(=O)Nc2cccc(-c3oc4cc(-c5ccc(F)cc5)ccc4c(=O)c3O)c2)c(F)c1
[1]
  IC50: 17.6 µM
[2]
  IC50: 24.4 µM
[3]
  IC50: 15.3 µM
[4]
  IC50: 45.3 µM
[5]
  IC50: 20 µM
[6]
  IC50: 16.1 µM
[7]
  IC50: 40 µM

## COc1ccccc1C(=O)Nc1cccc(-c2oc3cc(-c4ccc(F)cc4)ccc3c(=O)c2O)c1
[1]
  IC50: 5.11 µM
[2]
  IC50: 9.05 µM
[3]
  IC50: 6.37 µM
[4]
  IC50: 14.5 µM
[5]
  IC50: 2.1 µM
[6]
  IC50: 14.1 µM
[7]
  IC50: 11.7 µM

## Cc1cc(C)cc(C(=O)Nc2cccc(-c3oc4cc(-c5ccc(F)cc5)ccc4c(=O)c3O)c2)c1
[1]
  IC50: 11.9 µM
[2]
  IC50: 4.86 µM
[3]
  IC50: 13.5 µM
[4]
  IC50: 13.4 µM
[5]
  IC50: 20.4 µM
[6]
  IC50: 5.54 µM
[7]
  IC50: 3.74 µM

## O=C(Nc1cccc(-c2oc3cc(-c4ccc(F)cc4)ccc3c(=O)c2O)c1)c1cccc(F)c1
[1]
  IC50: 2.51 µM
[2]
  IC50: 6.59 µM
[3]
  IC50: 15.8 µM
[4]
  IC50: 15.5 µM
[5]
  IC50: 5.77 µM
[6]
  IC50: 8.78 µM
[7]
  IC50: 15.4 µM

## O=C(Nc1cccc(-c2oc3cc(-c4ccc(F)cc4)ccc3c(=O)c2O)c1)c1ccc(Cl)cc1
[1]
  IC50: 12.8 µM
[2]
  IC50: 4.03 µM
[3]
  IC50: 9.14 µM
[4]
  IC50: 11 µM
[5]
  IC50: 4.73 µM
[6]
  IC50: 3.67 µM
[7]
  IC50: 10.8 µM

## CCCc1ccc(C(=O)Nc2cccc(-c3oc4cc(-c5ccc(F)cc5)ccc4c(=O)c3O)c2)cc1
[1]
  IC50: 32.2 µM
[2]
  IC50: 15.3 µM
[3]
  IC50: 20.4 µM
[4]
  IC50: 51.5 µM
[5]
  IC50: 36.8 µM
[6]
  IC50: 8.79 µM
[7]
  IC50: 47.6 µM

## O=C(Nc1cccc(-c2oc3cc(-c4ccc(F)cc4)ccc3c(=O)c2O)c1)c1ccc(Br)cc1F
[4]
  IC50: > 100 µM
[7]
  IC50: 46.1 µM

## COc1ccc(C(=O)Nc2cccc(-c3oc4cc(-c5ccc(F)cc5)ccc4c(=O)c3O)c2)cc1
[1]
  IC50: 16.5 µM
[2]
  IC50: 5.49 µM
[3]
  IC50: 21.1 µM
[4]
  IC50: 8.42 µM
[5]
  IC50: 6.25 µM
[6]
  IC50: 4.82 µM
[7]
  IC50: 8.7 µM

## O=C(Nc1cccc(-c2oc3cc(-c4ccc(F)cc4)ccc3c(=O)c2O)c1)c1ccc(F)cc1
[1]
  IC50: 16 µM
[2]
  IC50: 14.2 µM
[3]
  IC50: 14.6 µM
[4]
  IC50: 9.28 µM
[5]
  IC50: 8.59 µM
[6]
  IC50: 5.35 µM
[7]
  IC50: 6.93 µM

## O=C(Nc1cccc(-c2oc3cc(-c4ccc(F)cc4)ccc3c(=O)c2O)c1)c1ccc(F)cc1F
[1]
  IC50: 11.2 µM
[2]
  IC50: 6.98 µM
[3]
  IC50: 9.64 µM
[4]
  IC50: 26.4 µM
[5]
  IC50: 13.5 µM
[6]
  IC50: 10.7 µM
[7]
  IC50: 20.5 µM

## Cc1cc(C(=O)Nc2cccc(-c3oc4cc(-c5ccc(F)cc5)ccc4c(=O)c3O)c2)ccc1F
[1]
  IC50: 7.44 µM
[2]
  IC50: 5.42 µM
[3]
  IC50: 12.1 µM
[4]
  IC50: 9.54 µM
[5]
  IC50: 7.71 µM
[6]
  IC50: 18.9 µM
[7]
  IC50: 11.5 µM
